In ChEMBL document CHEMBL1125790, “Spiro[fluoreneisothiazolidin]one dioxides: new aldose reductase and L-hexonate dehydrogenase inhibitors” (J Med Chem, 1991):

What was measured:
[1] = target: Aldo-keto reductase family 1 member B1 (Rattus norvegicus, UniProt P07943); assay: In vitro inhibition of Aldose reductase (AR) from rat lens (RL)
Outline: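 Unfractionated rat lens supernatant (50–100 μg protein) run in the reverse direction: 50 mmol/L potassium phosphate pH 7.5, 12 mmol/L benzyl alcohol, 12 μmol/L oxidized 3-acetylpyridine adenine dinucleotide phosphate, room temperature. Reduced analogue formation followed fluorometrically at 365/480 nm. Same enzyme activity used for all inhibitors. IC50 from linear regression over the linear part of the dose–response curve.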

[2] = target: Aldo-keto reductase family 1 member B1 (Rattus norvegicus) (UniProt P07943); assay: Selectivity as ratio of IC50 for rat lens and kidney […]
[3] = target: Aldo-keto reductase family 1 member A1 (Rattus norvegicus, UniProt P51635); assay: In vitro inhibitory activity against L-Hexonate Dehydrogenase (L-HDH) from rat kidney (RK)
Aldo-keto reductase family 1 member A1, sequence (P51635 whole entry, looked up): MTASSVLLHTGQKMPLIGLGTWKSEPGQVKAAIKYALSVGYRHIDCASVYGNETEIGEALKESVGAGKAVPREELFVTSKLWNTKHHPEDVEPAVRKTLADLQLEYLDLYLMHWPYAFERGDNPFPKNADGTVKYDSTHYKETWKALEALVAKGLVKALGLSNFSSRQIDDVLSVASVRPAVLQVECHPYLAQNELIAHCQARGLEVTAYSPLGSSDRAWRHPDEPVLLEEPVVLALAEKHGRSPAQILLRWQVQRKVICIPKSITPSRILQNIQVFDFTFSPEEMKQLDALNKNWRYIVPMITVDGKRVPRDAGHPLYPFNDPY

| SMILES | IC50 [1] | Selectivity quotient [2] | IC50 [3] |
| --- | --- | --- | --- |
| O=C1NS(=O)(=O)CC12c1cc(F)ccc1-c1ccc(F)cc12 | 6150 µM | 1640 | 3750 nM |
| O=C1CC2(c3ccccc3-c3ccc(F)cc32)S(=O)(=O)N1 (centres undefined) | 0.169 µM | 1.12 | 151 nM |
| O=C1CC2(c3ccccc3-c3ccccc32)S(=O)(=O)N1 | 1.9 µM | 1.09 | 1750 nM |
| O=C1NS(=O)(=O)CC12c1ccccc1-c1ccc(F)cc12 (centres undefined) | > 10000 µM | > 5000 | 2100 nM |
| O=C1NS(=O)(=O)CC12c1ccccc1-c1ccc(Cl)cc12 (centres undefined) | 2370 µM | 675 | 3510 nM |
| O=C1NS(=O)(=O)CC12c1ccccc1-c1ccccc12 | > 10000 µM | > 2000 | 4500 nM |
| O=C1CC2(c3ccccc3-c3ccc(Cl)cc32)S(=O)(=O)N1 (centres undefined) | 0.233 µM | 2.22 | 105 nM |

Compounds with a lower IC50 [1], results first:

| IC50 [1] | Selectivity quotient [2] | IC50 [3] | SMILES |
| --- | --- | --- | --- |
| 0.02 µM | 0.008 | 2400 nM | O=C(O)Cc1nn(Cc2ccc(Br)cc2F)c(=O)c2ccccc12 [PONALRESTAT] |
| 0.018 µM | 0.68 | 27 nM | O=C1CC2(c3cc(F)ccc3-c3ccc(F)cc32)S(=O)(=O)N1 |
| 0.009 µM | 1.8 | 5 nM | O=C1NC(=O)C2(N1)c1cc(F)ccc1-c1ccc(F)cc12 |
| 0.005 µM | 0.56 | 9 nM | O=C1CC2(C(=O)N1)c1cc(F)ccc1-c1ccc(F)cc12 |
| 0.002 µM |  |  | COc1ccc2c(C(=S)N(C)CC(=O)O)cccc2c1C(F)(F)F [TOLRESTAT] |
